In brackets after ≈: the same amount, converted by molar mass.
Columns and labels:
Bacillus subtilis = experiment: Antibacterial activity against Bacillus subtilis MTCC 441 by broth microdilution method; type: functional
Summary of the method: (§1)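 Broth microdilution per NCCLS, with serial dilutions in Mueller Hinton broth and DMSO as diluent. Tubes were incubated overnight at 37 °C. MIC was the lowest concentration giving no visible growth, with the control organism's MIC read to verify concentrations. Tubes without growth were subcultured overnight at 37 °C to judge bacteriostatic versus bactericidal action.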

Vibrio cholerae = experiment: Antibacterial activity against Vibrio cholerae MTCC 3906 by broth microdilution method; type: functional
Clostridium tetani = experiment: Antibacterial activity against Clostridium tetani MTCC 449 by broth microdilution method; type: functional
Aspergillus fumigatus = experiment: Antifungal activity against Aspergillus fumigatus MTCC 3008 by broth microdilution method; type: functional
[1] = test system: Mycobacterium tuberculosis; experiment: Growth inhibition of Mycobacterium tuberculosis H37Rv at 6.25 ug/mL after 12 to 28 days relative to control; type: functional
Candida albicans = experiment: Antifungal activity against Candida albicans MTCC 227 by broth microdilution method; type: functional
Streptococcus pneumoniae = experiment: Antibacterial activity against Streptococcus pneumoniae MTCC 1936 by broth microdilution method; type: functional; summary of the method: as §1
Salmonella typhi = experiment: Antibacterial activity against Salmonella typhi MTCC 98 by broth microdilution method; type: functional, Salmonella enterica subsp. enterica serovar Typhi; details: Salmonella enterica
Plasmodium falciparum = experiment: Antimalarial activity against trophozoite stage of chloroquine-sensitive Plasmodium falciparum 3D7 infected in human erythrocytes after 48 hrs; type: functional, organism-based; details: 3D7, 48 h
Summary of the method: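 Parasites were kept in continuous culture in A+ human erythrocytes in RPMI with 10% human serum. Sorbitol-synchronized trophozoites at 1–2% parasitaemia and 2.5% haematocrit were exposed to serial dilutions (maximum 1 mg/ml; 0.02% final DMSO) for 48 h at 37 °C. Growth inhibition was measured; chloroquine and quinine served as positive controls. IC50 came from duplicate experiments.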

Escherichia coli = experiment: Antibacterial activity against Escherichia coli MTCC 443 by broth microdilution method; type: functional; summary of the method: as §1

Compound | MIC (Bacillus subtilis) | MIC (Vibrio cholerae) | MIC (Clostridium tetani) | MIC (Aspergillus fumigatus) | inhibition at 6.25 µg/mL [1] | MIC (Candida albicans) | MIC (Streptococcus pneumoniae) | MIC (Salmonella typhi) | IC50 (Plasmodium falciparum) | MIC (Escherichia coli)
Cc1ccc2nc(Cl)c(C3C(C#N)=C(N)N(Nc4ccccc4)C4=C3C(=O)CC(C)(C)C4)cc2c1 (stereo unspecified) | 500 µg/mL (≈ 1030 µM) | 250 µg/mL (≈ 517 µM) | 500 µg/mL (≈ 1030 µM) | > 1000 µg/mL | 12% | 500 µg/mL (≈ 1030 µM) | 250 µg/mL (≈ 517 µM) | 200 µg/mL (≈ 413 µM) | 0.15 µg/mL (≈ 0.31 µM) | 100 µg/mL (≈ 207 µM)
COc1ccc2nc(Cl)c(C3C(C#N)=C(N)N(Nc4ccc(F)cc4)C4=C3C(=O)CC(C)(C)C4)cc2c1 (stereo unspecified) | 250 µg/mL (≈ 483 µM) | 100 µg/mL (≈ 193 µM) | 500 µg/mL (≈ 965 µM) | 500 µg/mL (≈ 965 µM) | 22% | 250 µg/mL (≈ 483 µM) | 200 µg/mL (≈ 386 µM) | 125 µg/mL (≈ 241 µM) | 0.25 µg/mL (≈ 0.483 µM) | 125 µg/mL (≈ 241 µM)
COc1ccc2nc(Cl)c(C3C(C#N)=C(N)N(Nc4ccc(Cl)cc4)C4=C3C(=O)CC(C)(C)C4)cc2c1 (stereo unspecified) | 100 µg/mL (≈ 187 µM) | 100 µg/mL (≈ 187 µM) | 200 µg/mL (≈ 374 µM) | > 1000 µg/mL | 21% | > 1000 µg/mL | 100 µg/mL (≈ 187 µM) | 100 µg/mL (≈ 187 µM) | 0.009 µg/mL (≈ 0.0168 µM) | 250 µg/mL (≈ 468 µM)
O=C(N[C@H](CO)[C@H](O)c1ccc([N+](=O)[O-])cc1)C(Cl)Cl [CHLORAMPHENICOL] | 50 µg/mL (≈ 155 µM) | 50 µg/mL (≈ 155 µM) | 50 µg/mL (≈ 155 µM) |  |  |  | 50 µg/mL (≈ 155 µM) | 50 µg/mL (≈ 155 µM) |  | 50 µg/mL (≈ 155 µM)
CC1(C)CC(=O)C2=C(C1)N(Nc1ccc(Cl)cc1)C(N)=C(C#N)C2c1cc2cc(Cl)ccc2nc1Cl (stereo unspecified) | 200 µg/mL (≈ 371 µM) | 100 µg/mL (≈ 186 µM) | 200 µg/mL (≈ 371 µM) | > 1000 µg/mL | 87% | > 1000 µg/mL | 200 µg/mL (≈ 371 µM) | 100 µg/mL (≈ 186 µM) | 0.028 µg/mL (≈ 0.052 µM) | 62.5 µg/mL (≈ 116 µM)
COc1ccc2nc(Cl)c(C3C(C#N)=C(N)N(Nc4ccc(Br)cc4)C4=C3C(=O)CC(C)(C)C4)cc2c1 (stereo unspecified) | 250 µg/mL (≈ 432 µM) | 200 µg/mL (≈ 345 µM) | 200 µg/mL (≈ 345 µM) | 500 µg/mL (≈ 864 µM) | 17% | 1000 µg/mL (≈ 1730 µM) | 250 µg/mL (≈ 432 µM) | 125 µg/mL (≈ 216 µM) | 0.014 µg/mL (≈ 0.0242 µM) | 200 µg/mL (≈ 345 µM)
COc1ccc(NN2C(N)=C(C#N)C(c3cc4ccccc4nc3Cl)C3=C2CC(C)(C)CC3=O)cc1 (stereo unspecified) | 500 µg/mL (≈ 1000 µM) | 250 µg/mL (≈ 500 µM) | 250 µg/mL (≈ 500 µM) | > 1000 µg/mL | 44% | > 1000 µg/mL | 200 µg/mL (≈ 400 µM) | 200 µg/mL (≈ 400 µM) | 0.025 µg/mL (≈ 0.05 µM) | 250 µg/mL (≈ 500 µM)
C=C[C@H]1CN2CC[C@H]1C[C@H]2[C@H](O)c1ccnc2ccc(OC)cc12 [QUININE] |  |  |  |  |  |  |  |  | 0.268 µg/mL (≈ 0.826 µM) | 
CC1(C)CC(=O)C2=C(C1)N(Nc1ccc(Br)cc1)C(N)=C(C#N)C2c1cc2cc(Cl)ccc2nc1Cl (stereo unspecified) | 250 µg/mL (≈ 429 µM) | 250 µg/mL (≈ 429 µM) | 250 µg/mL (≈ 429 µM) | 500 µg/mL (≈ 857 µM) | 85% | 1000 µg/mL (≈ 1710 µM) | 200 µg/mL (≈ 343 µM) | 250 µg/mL (≈ 429 µM) | 0.08 µg/mL (≈ 0.137 µM) | 100 µg/mL (≈ 171 µM)
CC1(C)CC(=O)C2=C(C1)N(Nc1ccc(F)cc1)C(N)=C(C#N)C2c1cc2ccccc2nc1Cl (stereo unspecified) | 500 µg/mL (≈ 1020 µM) | 200 µg/mL (≈ 410 µM) | 200 µg/mL (≈ 410 µM) | 1000 µg/mL (≈ 2050 µM) | 62% | 1000 µg/mL (≈ 2050 µM) | 500 µg/mL (≈ 1020 µM) | 200 µg/mL (≈ 410 µM) | 0.027 µg/mL (≈ 0.0553 µM) | 200 µg/mL (≈ 410 µM)
Cc1ccc2nc(Cl)c(C3C(C#N)=C(N)N(Nc4ccc(F)cc4)C4=C3C(=O)CC(C)(C)C4)cc2c1 (stereo unspecified) | 250 µg/mL (≈ 498 µM) | 200 µg/mL (≈ 398 µM) | 200 µg/mL (≈ 398 µM) | 1000 µg/mL (≈ 1990 µM) | 33% | 1000 µg/mL (≈ 1990 µM) | 250 µg/mL (≈ 498 µM) | 250 µg/mL (≈ 498 µM) | 0.047 µg/mL (≈ 0.0936 µM) | 250 µg/mL (≈ 498 µM)
CC1(C)CC(=O)C2=C(C1)N(Nc1ccc(F)cc1)C(N)=C(C#N)C2c1cc2cc(Cl)ccc2nc1Cl (stereo unspecified) | 100 µg/mL (≈ 191 µM) | 125 µg/mL (≈ 239 µM) | 500 µg/mL (≈ 957 µM) | > 1000 µg/mL | 65% | 500 µg/mL (≈ 957 µM) | 200 µg/mL (≈ 383 µM) | 500 µg/mL (≈ 957 µM) | 0.154 µg/mL (≈ 0.295 µM) | 250 µg/mL (≈ 479 µM)
NYSTATIN |  |  |  | 100 µg/mL |  | 100 µg/mL |  |  |  | 
CC1(C)S[C@@H]2[C@H](NC(=O)[C@H](N)c3ccccc3)C(=O)N2[C@H]1C(=O)O [AMPICILLIN] | 250 µg/mL (≈ 715 µM) | 100 µg/mL (≈ 286 µM) | 250 µg/mL (≈ 715 µM) |  |  |  | 100 µg/mL (≈ 286 µM) | 100 µg/mL (≈ 286 µM) |  | 100 µg/mL (≈ 286 µM)
CCn1cc(C(=O)O)c(=O)c2cc(F)c(N3CCNCC3)cc21 [NORFLOXACIN] | 100 µg/mL (≈ 313 µM) | 10 µg/mL (≈ 31.3 µM) | 50 µg/mL (≈ 157 µM) |  |  |  | 10 µg/mL (≈ 31.3 µM) | 10 µg/mL (≈ 31.3 µM) |  | 10 µg/mL (≈ 31.3 µM)

— ChEMBL document CHEMBL2040757, “New N-arylamino biquinoline derivatives: synthesis, antimicrobial, antituberculosis, and antimalarial evaluation” (Eur J Med Chem, 2012)
